Source: ChEMBL document CHEMBL1671740, “Increased temperature enhances the antimicrobial effects of daptomycin, vancomycin, tigecycline, fosfomycin, and cefamandole on staphylococcal biofilms” (2010)
Values after ≈ are worked out from the molar mass of the structure shown. Active and inactive are the calls of the source. No cut-off for these calls is given here.

How the values were obtained:
Format in all cases: functional
Staphylococcus aureus [1] = experiment: Antimicrobial activity against Staphylococcus aureus isolated from human preoperative skin by […]
Staphylococcus [2] = experiment: Antimicrobial activity against Staphylococcus isolates biofilms assessed as decrease in bacterial load at 100 mg/litre at ambient temperature of 35 degC after 24 hrs relative to baseline
Outline: (§1)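 24-h static biofilms of the staphylococcal isolates were exposed to drug for 24 h at 35, 40 or 45°C. Biofilms were not fixed but scraped off and resuspended in MHB, then serially diluted and 0.1 ml plated on blood agar, read after 48 h at 35°C in ambient air. Done in duplicate as mean log10 CFU/ml; log reduction was taken versus untreated biofilm.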

[3] = test system: Staphylococcus epidermidis; experiment: Antimicrobial activity against Staphylococcus epidermidis DSM3269 by […]
Staphylococcus aureus [4] = experiment: Antimicrobial activity against Staphylococcus aureus ATCC 29213 administered as powder at 45 degC after 24 hrs; conditions: ATCC 29213, 24 h
Outline: (§2)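 Antimicrobials, as powder or in solution as used for MIC testing, held at 45°C for 1 and 24 h in three independent experiments. MICs were then determined by the CLSI microtiter plate method in cation-adjusted Mueller-Hinton medium, with MHB containing 50 μg/ml calcium for daptomycin. Values are median (range) […] in mg/liter.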

Staphylococcus aureus [5] = experiment: Antimicrobial activity against Staphylococcus aureus ATCC 29213 by […]
Staphylococcus aureus [6] = experiment: Antimicrobial activity against Staphylococcus aureus isolated from human prosthetic joint infection site by […]
Staphylococcus [7] = experiment: Antimicrobial activity against coagulase-negative Staphylococcus isolated from human prosthetic joint infection site by […]
Staphylococcus [8] = experiment: Antimicrobial activity against Staphylococcus isolates biofilms assessed as decrease in bacterial load at 100 mg/litre at ambient temperature of 40 degC after 24 hrs relative to baseline; outline: as §1
Staphylococcus [9] = experiment: Antimicrobial activity against Staphylococcus isolates biofilms assessed as decrease in bacterial load at 100 mg/litre at ambient temperature of 45 degC after 24 hrs relative to baseline; outline: as §1
[10] = test system: Staphylococcus epidermidis; experiment: Antimicrobial activity against Staphylococcus epidermidis isolate OR1 treated in solution at 45 degC after 24 hrs; conditions: isolate OR1, 24 h; outline: as §2
[11] = test system: Staphylococcus epidermidis; experiment: Antimicrobial activity against Staphylococcus epidermidis isolate KO8 isolated from healthy human skin by […]
Staphylococcus [12] = experiment: Antimicrobial activity against Staphylococcus isolates biofilms assessed as decrease in bacterial load at 25 mg/litre at ambient temperature of 45 degC after 24 hrs relative to baseline; outline: as §1
Staphylococcus [13] = experiment: Antimicrobial activity against coagulase-negative Staphylococcus isolated from human preoperative skin by […]
Staphylococcus [14] = experiment: Antimicrobial activity against Staphylococcus isolates biofilms assessed as change in optical density ratio of biofilms at 500 mg/litre at ambient temperature of 45 degC after 24 hrs relative to baseline
Outline: (§3)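 Static microtiter biofilms of 34 clinical S. aureus and CoNS isolates from orthopedic implant infections or preoperative skin, plus reference strains. Inoculum was McFarland 0.5 diluted 1:100 in calcium-supplemented MHB, grown 24 h at 35°C in ambient air. Established biofilms were exposed to drug for 24 h at 35, 40 or 45°C, then formalin-fixed and stained with 1% crystal violet for 5 min, and OD read at 550 nm in quadruplicate.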

Staphylococcus [15] = experiment: Antimicrobial activity against Staphylococcus isolates biofilms assessed as change in optical density ratio of biofilms at 50 mg/litre at ambient temperature of 40 degC after 24 hrs relative to baseline; outline: as §3
Staphylococcus [16] = experiment: Antimicrobial activity against Staphylococcus isolates biofilms assessed as decrease in bacterial load at 500 mg/litre at ambient temperature of 45 degC after 24 hrs relative to baseline; outline: as §1
Staphylococcus [17] = experiment: Antimicrobial activity against Staphylococcus isolates biofilms assessed as change in optical density ratio of biofilms at 100 mg/litre at ambient temperature of 45 degC after 24 hrs relative to baseline; outline: as §3
Staphylococcus [18] = experiment: Antimicrobial activity against Staphylococcus isolates biofilms assessed as change in optical density ratio of biofilms at 50 mg/litre at ambient temperature of 45 degC after 24 hrs relative to baseline; outline: as §3
Staphylococcus [19] = experiment: Antimicrobial activity against Staphylococcus isolates biofilms assessed as change in optical density ratio of biofilms at 50 mg/litre at ambient temperature of 35 degC after 24 hrs relative to baseline; outline: as §3
Staphylococcus [20] = experiment: Antimicrobial activity against Staphylococcus isolates biofilms assessed as change in optical density ratio of biofilms at 500 mg/litre at ambient temperature of 40 degC after 24 hrs relative to baseline; outline: as §3
Staphylococcus [21] = experiment: Antimicrobial activity against Staphylococcus isolates biofilms assessed as change in optical density ratio of biofilms at 500 mg/litre at ambient temperature of 35 degC after 24 hrs relative to baseline; outline: as §3
Staphylococcus [22] = experiment: Antimicrobial activity against Staphylococcus isolates biofilms assessed as change in optical density ratio of biofilms at 100 mg/litre at ambient temperature of 40 degC after 24 hrs relative to baseline; outline: as §3
Staphylococcus [23] = experiment: Antimicrobial activity against Staphylococcus isolates biofilms assessed as change in optical density ratio of biofilms at 100 mg/litre at ambient temperature of 35 degC after 24 hrs relative to baseline; outline: as §3
Staphylococcus [24] = experiment: Antimicrobial activity against Staphylococcus isolates biofilms assessed as decrease in bacterial load at 500 mg/litre at ambient temperature of 40 degC after 24 hrs relative to baseline; outline: as §1

## CCCCCCCCCC(=O)N[C@@H](Cc1c[nH]c2ccccc12)C(=O)N[C@H](CC(N)=O)C(=O)N[C@@H](CC(=O)O)C(=O)N[C@@H]1C(=O)NCC(=O)N[C@@H](CCCN)C(=O)N[C@@H](CC(=O)O)C(=O)N[C@H](C)C(=O)N[C@@H](CC(=O)O)C(=O)NCC(=O)N[C@H](CO)C(=O)N[C@@H]([C@H](C)CC(=O)O)C(=O)N[C@@H](CC(=O)c2ccccc2N)C(=O)O[C@@H]1C
Staphylococcus aureus [1]
  MIC: 0.125 µg/mL (≈ 0.0771 µM)
Staphylococcus [2]
  fold change (FC): 2
[3]
  MIC: 0.25 µg/mL (≈ 0.154 µM)
Staphylococcus aureus [4]
  MIC: 0.5 µg/mL (≈ 0.309 µM)
Staphylococcus aureus [5]
  MIC: 0.125 µg/mL (≈ 0.0771 µM)
Staphylococcus aureus [6]
  MIC: 0.125 µg/mL (≈ 0.0771 µM)
Staphylococcus [7]
  MIC: 0.125 µg/mL (≈ 0.0771 µM)
Staphylococcus [8]
  fold change (FC): 3.6
Staphylococcus [9]
  fold change (FC): 3.3
[10]
  MIC: 1 µg/mL (≈ 0.617 µM)
[11]
  MIC: 0.25 µg/mL (≈ 0.154 µM)
Staphylococcus [12]
  fold change (FC): 1.2
Staphylococcus [13]
  MIC: 0.25 µg/mL (≈ 0.154 µM)

## Cn1nnnc1SCC1=C(C(=O)O)N2C(=O)[C@@H](NC(=O)[C@H](O)c3ccccc3)[C@H]2SC1 [CEFAMANDOLE]
Staphylococcus aureus [1]
  MIC: 0.25 µg/mL (≈ 0.541 µM)
Staphylococcus [14]
  Ratio: 0.65
Staphylococcus [15]
  Ratio: 1.07
Staphylococcus [16]
  fold change (FC): 2
Staphylococcus [2]
  Activity: inactive
[3]
  MIC: 0.5 µg/mL (≈ 1.08 µM)
Staphylococcus [17]
  Ratio: 0.63
Staphylococcus aureus [4]
  MIC: 0.25 µg/mL (≈ 0.541 µM)
Staphylococcus aureus [5]
  MIC: 0.5 µg/mL (≈ 1.08 µM)
Staphylococcus aureus [6]
  MIC: 1 µg/mL (≈ 2.16 µM)
Staphylococcus [18]
  Ratio: 0.86
Staphylococcus [19]
  Ratio: 1.29
Staphylococcus [20]
  Ratio: 0.62
Staphylococcus [21]
  Ratio: 1.27
Staphylococcus [7]
  MIC: 1 µg/mL (≈ 2.16 µM)
Staphylococcus [22]
  Ratio: 1.06
[10]
  MIC: 2 µg/mL (≈ 4.32 µM)
Staphylococcus [23]
  Ratio: 1.12
[11]
  MIC: 0.25 µg/mL (≈ 0.541 µM)
Staphylococcus [24]
  fold change (FC): 2
Staphylococcus [13]
  MIC: 0.25 µg/mL (≈ 0.541 µM)
